Data published in ChEMBL document CHEMBL3045357, “DNA adducts as biomarkers for oxidative and genotoxic stress from pesticides in crop plants” (J Agric Food Chem, 2008).

Key:
Format in all cases: organism-based
Settings in all cases: in vivo, other, 336 h
Glycine max [1] = experiment: Genotoxicity in Glycine max (soybean) exposed to compound through spray 4 times over 2 weeks assessed as HX-dG adducts using [32P]labeling based autoradiography
Procedure, shortened: (§1)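 Plants (2–6 weeks grown), groups of 2–4, sprayed 4 times over 2 weeks with formulations diluted per label (chlorothalonil 1:256, carbaryl 1:64 in water); controls water-sprayed. DNA from 1 g leaf via DNeasy Maxi kit. 10 µg DNA digested with micrococcal nuclease/spleen phosphodiesterase (4 h, 37 °C), NP1-enriched (45 min, 37 °C), labelled with [γ-32P]ATP/T4 kinase (45 min, 37 °C).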

Glycine max [2] = experiment: Genotoxicity in Glycine max (soybean) exposed to compound through spray 4 times over 2 weeks assessed as relative adduct level A1 measured per 10^9 nucleotides using HX-dG internal standard using [32P]labeling based autoradiography relative to untreated control; procedure, shortened: as §1
Glycine max [3] = experiment: Genotoxicity in Glycine max (soybean) exposed to compound through spray 4 times over 2 weeks assessed as relative adduct level A5 measured per 10^9 nucleotides using [32P]labeling based autoradiography relative to untreated control; procedure, shortened: as §1
Glycine max [4] = experiment: Genotoxicity in Glycine max (soybean) exposed to compound through spray 4 times over 2 weeks assessed as relative adduct level A5 measured per 10^9 nucleotides using HX-dG internal standard using [32P]labeling based autoradiography relative to untreated control; procedure, shortened: as §1
Glycine max [5] = experiment: Genotoxicity in Glycine max (soybean) exposed to compound through spray 4 times over 2 weeks assessed as HNE-dG adducts using [32P]labeling based autoradiography (reference value: 34 cpm); procedure, shortened: as §1
Glycine max [6] = experiment: Genotoxicity in Glycine max (soybean) exposed to compound through spray 4 times over 2 weeks assessed as relative adduct level A4 measured per 10^9 nucleotides using HX-dG internal standard using [32P]labeling based autoradiography relative to untreated control; procedure, shortened: as §1
Glycine max [7] = experiment: Genotoxicity in Glycine max (soybean) exposed to compound through spray 4 times over 2 weeks assessed as HX-dG adducts measured per 10^9 nucleotides using [32P]labeling based autoradiography; procedure, shortened: as §1
Glycine max [8] = experiment: Genotoxicity in Glycine max (soybean) exposed to compound through spray 4 times over 2 weeks assessed as relative adduct level A3 measured per 10^9 nucleotides using HX-dG internal standard using [32P]labeling based autoradiography relative to untreated control; procedure, shortened: as §1
Glycine max [9] = experiment: Genotoxicity in Glycine max (soybean) exposed to compound through spray 4 times over 2 weeks assessed as HNE-dG adducts measured per 10^9 nucleotides using [32P]labeling based autoradiography (reference value: 2 no unit); procedure, shortened: as §1
Glycine max [10] = experiment: Genotoxicity in Glycine max (soybean) exposed to compound through spray 4 times over 2 weeks assessed as relative adduct level A4 measured per 10^9 nucleotides using [32P]labeling based autoradiography relative to untreated control; procedure, shortened: as §1
Glycine max [11] = experiment: Genotoxicity in Glycine max (soybean) exposed to compound through spray 4 times over 2 weeks assessed as relative adduct level A1 measured per 10^9 nucleotides using [32P]labeling based autoradiography relative to untreated control; procedure, shortened: as §1
Glycine max [12] = experiment: Genotoxicity in Glycine max (soybean) exposed to compound through spray 4 times over 2 weeks assessed as relative adduct level A2 measured per 10^9 nucleotides using HX-dG internal standard using [32P]labeling based autoradiography relative to untreated control; procedure, shortened: as §1
Glycine max [13] = experiment: Genotoxicity in Glycine max (soybean) exposed to compound through spray 4 times over 2 weeks assessed as relative adduct level A3 measured per 10^9 nucleotides using [32P]labeling based autoradiography relative to untreated control; procedure, shortened: as §1
Glycine max [14] = experiment: Genotoxicity in Glycine max (soybean) exposed to compound through spray 4 times over 2 weeks assessed as relative adduct level A2 measured per 10^9 nucleotides using [32P]labeling based autoradiography relative to untreated control; procedure, shortened: as §1

Compound `CNC(=O)Oc1cccc2ccccc12` [CARBARIL] has an Activity (Glycine max [1]) of 6310 cpm, an Activity (Glycine max [2]) of 569 cpm and an Activity (Glycine max [3]) of 54. It also gave an Activity (Glycine max [4]) of 2767 cpm, an Activity (Glycine max [5]) of 2956 cpm and an Activity (Glycine max [6]) of 773 cpm. For the same compound, the Activity (Glycine max [7]) was 164, the Activity (Glycine max [8]) was 809 cpm and the Activity (Glycine max [9]) was 58. It also gave an Activity (Glycine max [10]) of 15, an Activity (Glycine max [11]) of 11 and an Activity (Glycine max [12]) of 571 cpm. It also gave an Activity (Glycine max [13]) of 16 and an Activity (Glycine max [14]) of 11.
